According to ChEMBL document CHEMBL5724801, “EUbOPEN Chemogenomics Library - Multiplex” (2024):
Values joined by “and” are separate entries in the source; they are usually repeats but may differ in a detail not shown here. Identical values can stand only once.

Tested on: Fibroblast
Assay: Multiplex assay against human fibroblast
Format: toxicity, cell-based
How it was run: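 Cells were classed with CellPathfinder machine-learning gating, first as Hoechst high-intensity objects or normal cells, then (normal cells) as healthy, pyknosed or fragmented nuclei, and finally (pyknosed cells) as mitotic or apoptotic. Staining of live cells at seeding used Hoechst33342, BioTracker Green Microtubule Cytoskeleton Dye, MitoTracker Red and Annexin V Alexa Fluor 680, with imaging on a CQ1 microscope at 37°C and 5% CO2 after compound addition. Tubulin, mitochondrial-mass and membrane-permeability phenotypes are per cents of healthy-nucleus cells.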

[1] = 12 h, 1 µM, compound concentration 1 uM
[2] = 12 h, 10 µM, compound concentration 10 uM
[3] = 24 h, 1 µM, compound concentration 1 uM
[4] = 24 h, 10 µM, compound concentration 10 uM
[5] = 48 h, 1 µM, compound concentration 1 uM
[6] = 48 h, 10 µM, compound concentration 10 uM

S=C(NCCCc1c[nH]cn1)NCCCN(Cc1ccc(Cl)c(Cl)c1)c1ccc(Br)cn1
Population Apoptotic (%) [1]: 40% and 31% | Population Fragmented Nuclei (%) [1]: 13% and 30% | Population Healthy Nuclei (%) [1]: 71% and 50% | Population Hoechst High Intensity Objects (%) [1]: 5% and 4% | Population Membrane Permeable-Phenotype (%) [1]: 1% and 5% | Population Mitochondria Different-Phenotype (%) [1]: 5% and 6% | Population Mitotic Cells (%) [1]: 60% and 68% | Population Normal (%) [1]: 94% and 95% | Population Pyknosed Nuclei (%) [1]: 14% and 18% | Population Tubulin-Different-Phenotype (%) [1]: 26% and 37% | Total Cell Count [1]: 142 and 181 | Population Apoptotic (%) [2]: 47% and 52% | Population Fragmented Nuclei (%) [2]: 27% and 34% | Population Healthy Nuclei (%) [2]: 56% and 53% | Population Hoechst High Intensity Objects (%) [2]: 3% and 5% | Population Membrane Permeable-Phenotype (%) [2]: 0% | Population Mitochondria Different-Phenotype (%) [2]: 15% and 10% | Population Mitotic Cells (%) [2]: 52% and 47% | Population Normal (%) [2]: 96% and 94% | Population Pyknosed Nuclei (%) [2]: 16% and 12% | Population Tubulin-Different-Phenotype (%) [2]: 89% | Total Cell Count [2]: 220 and 279 | Population Apoptotic (%) [3]: 69% and 23% | Population Fragmented Nuclei (%) [3]: 15% and 30% | Population Healthy Nuclei (%) [3]: 74% and 57% | Population Hoechst High Intensity Objects (%) [3]: 4% and 1% | Population Membrane Permeable-Phenotype (%) [3]: 2% | Population Mitochondria Different-Phenotype (%) [3]: 2% and 6% | Population Mitotic Cells (%) [3]: 30% and 76% | Population Normal (%) [3]: 95% and 98% | Population Pyknosed Nuclei (%) [3]: 9% and 11% | Population Tubulin-Different-Phenotype (%) [3]: 28% and 42% | Total Cell Count [3]: 137 and 183 | Population Apoptotic (%) [4]: 66% and 61% | Population Fragmented Nuclei (%) [4]: 22% and 27% | Population Healthy Nuclei (%) [4]: 61% and 59% | Population Hoechst High Intensity Objects (%) [4]: 1% and 4% | Population Membrane Permeable-Phenotype (%) [4]: 0% and 2% | Population Mitochondria Different-Phenotype (%) [4]: 19% and 7% | Population Mitotic Cells (%) [4]: 33% and 38% | Population Normal (%) [4]: 98% and 95% | Population Pyknosed Nuclei (%) [4]: 15% and 13% | Population Tubulin-Different-Phenotype (%) [4]: 93% and 95% | Total Cell Count [4]: 214 and 248 | Population Apoptotic (%) [5]: 75% and 35% | Population Fragmented Nuclei (%) [5]: 27% and 30% | Population Healthy Nuclei (%) [5]: 67% and 59% | Population Hoechst High Intensity Objects (%) [5]: 3% and 4% | Population Membrane Permeable-Phenotype (%) [5]: 0% and 5% | Population Mitochondria Different-Phenotype (%) [5]: 0% and 3% | Population Mitotic Cells (%) [5]: 25% and 64% | Population Normal (%) [5]: 96% and 95% | Population Pyknosed Nuclei (%) [5]: 5% and 10% | Population Tubulin-Different-Phenotype (%) [5]: 24% and 36% | Total Cell Count [5]: 156 and 178 | Population Apoptotic (%) [6]: 62% and 63% | Population Fragmented Nuclei (%) [6]: 27% and 31% | Population Healthy Nuclei (%) [6]: 59% and 60% | Population Hoechst High Intensity Objects (%) [6]: 6% and 5% | Population Membrane Permeable-Phenotype (%) [6]: 0% | Population Mitochondria Different-Phenotype (%) [6]: 7% and 1% | Population Mitotic Cells (%) [6]: 37% and 36% | Population Normal (%) [6]: 93% and 94% | Population Pyknosed Nuclei (%) [6]: 12% and 7% | Population Tubulin-Different-Phenotype (%) [6]: 91% and 86% | Total Cell Count [6]: 230 and 293

CCCCC(=O)N(Cc1ccc(-c2ccccc2-c2nnn[nH]2)cc1)[C@H](C(=O)O)C(C)C
Population Apoptotic (%) [1]: 45% and 44% | Population Fragmented Nuclei (%) [1]: 9% and 21% | Population Healthy Nuclei (%) [1]: 74% and 54% | Population Hoechst High Intensity Objects (%) [1]: 4% and 3% | Population Membrane Permeable-Phenotype (%) [1]: 0% and 8% | Population Mitochondria Different-Phenotype (%) [1]: 0% and 6% | Population Mitotic Cells (%) [1]: 54% and 55% | Population Normal (%) [1]: 95% and 96% | Population Pyknosed Nuclei (%) [1]: 16% and 24% | Population Tubulin-Different-Phenotype (%) [1]: 20% and 36% | Total Cell Count [1]: 143 and 156 | Population Apoptotic (%) [2]: 37% | Population Fragmented Nuclei (%) [2]: 20% and 27% | Population Healthy Nuclei (%) [2]: 56% and 42% | Population Hoechst High Intensity Objects (%) [2]: 0% and 3% | Population Membrane Permeable-Phenotype (%) [2]: 3% and 11% | Population Mitochondria Different-Phenotype (%) [2]: 3% and 11% | Population Mitotic Cells (%) [2]: 62% | Population Normal (%) [2]: 100% and 96% | Population Pyknosed Nuclei (%) [2]: 22% and 29% | Population Tubulin-Different-Phenotype (%) [2]: 23% and 51% | Total Cell Count [2]: 106 and 130 | Population Apoptotic (%) [3]: 66% and 38% | Population Fragmented Nuclei (%) [3]: 15% and 21% | Population Healthy Nuclei (%) [3]: 70% and 52% | Population Hoechst High Intensity Objects (%) [3]: 0% and 2% | Population Membrane Permeable-Phenotype (%) [3]: 1% and 2% | Population Mitochondria Different-Phenotype (%) [3]: 2% and 1% | Population Mitotic Cells (%) [3]: 33% and 61% | Population Normal (%) [3]: 99% and 97% | Population Pyknosed Nuclei (%) [3]: 14% and 25% | Population Tubulin-Different-Phenotype (%) [3]: 17% and 25% | Total Cell Count [3]: 146 and 145 | Population Apoptotic (%) [4]: 48% and 35% | Population Fragmented Nuclei (%) [4]: 18% and 25% | Population Healthy Nuclei (%) [4]: 56% and 44% | Population Hoechst High Intensity Objects (%) [4]: 2% and 4% | Population Membrane Permeable-Phenotype (%) [4]: 0% and 9% | Population Mitochondria Different-Phenotype (%) [4]: 1% and 10% | Population Mitotic Cells (%) [4]: 51% and 64% | Population Normal (%) [4]: 97% and 95% | Population Pyknosed Nuclei (%) [4]: 25% and 29% | Population Tubulin-Different-Phenotype (%) [4]: 31% and 65% | Total Cell Count [4]: 110 and 130 | Population Apoptotic (%) [5]: 80% and 40% | Population Fragmented Nuclei (%) [5]: 18% and 27% | Population Healthy Nuclei (%) [5]: 71% and 51% | Population Hoechst High Intensity Objects (%) [5]: 6% and 3% | Population Membrane Permeable-Phenotype (%) [5]: 0% and 1% | Population Mitochondria Different-Phenotype (%) [5]: 1% and 3% | Population Mitotic Cells (%) [5]: 20% and 59% | Population Normal (%) [5]: 93% and 96% | Population Pyknosed Nuclei (%) [5]: 10% and 21% | Population Tubulin-Different-Phenotype (%) [5]: 17% and 33% | Total Cell Count [5]: 153 and 155 | Population Apoptotic (%) [6]: 64% and 57% | Population Fragmented Nuclei (%) [6]: 28% and 39% | Population Healthy Nuclei (%) [6]: 56% and 39% | Population Hoechst High Intensity Objects (%) [6]: 4% | Population Membrane Permeable-Phenotype (%) [6]: 0% and 7% | Population Mitochondria Different-Phenotype (%) [6]: 5% | Population Mitotic Cells (%) [6]: 35% and 42% | Population Normal (%) [6]: 95% | Population Pyknosed Nuclei (%) [6]: 15% and 20% | Population Tubulin-Different-Phenotype (%) [6]: 30% and 69% | Total Cell Count [6]: 112 and 141

CC(F)(F)CN1CCOc2c(nn(-c3ccccc3Cl)c2-c2ccc(Cl)cc2)C1=O
Population Apoptotic (%) [1]: 42% and 31% | Population Healthy Nuclei (%) [1]: 66% and 48% | Population Hoechst High Intensity Objects (%) [1]: 0% | Population Membrane Permeable-Phenotype (%) [1]: 1% | Population Mitochondria Different-Phenotype (%) [1]: 4% and 10% | Population Mitotic Cells (%) [1]: 57% and 68% | Population Normal (%) [1]: 99% and 93% | Population Pyknosed Nuclei (%) [1]: 15% and 25% | Population Tubulin-Different-Phenotype (%) [1]: 61% | Total Cell Count [1]: 125 and 122 | Population Apoptotic (%) [2]: 47% and 30% | Population Healthy Nuclei (%) [2]: 66% and 53% | Population Hoechst High Intensity Objects (%) [2]: 1% and 5% | Population Membrane Permeable-Phenotype (%) [2]: 0% and 2% | Population Mitochondria Different-Phenotype (%) [2]: 19% and 8% | Population Mitotic Cells (%) [2]: 52% and 70% | Population Normal (%) [2]: 98% and 94% | Population Pyknosed Nuclei (%) [2]: 17% and 15% | Population Tubulin-Different-Phenotype (%) [2]: 49% and 57% | Total Cell Count [2]: 109 and 134 | Population Apoptotic (%) [3]: 61% and 64% | Population Healthy Nuclei (%) [3]: 65% and 52% | Population Hoechst High Intensity Objects (%) [3]: 1% and 4% | Population Membrane Permeable-Phenotype (%) [3]: 1% | Population Mitochondria Different-Phenotype (%) [3]: 2% and 10% | Population Mitotic Cells (%) [3]: 38% and 36% | Population Normal (%) [3]: 98% and 95% | Population Pyknosed Nuclei (%) [3]: 15% and 20% | Population Tubulin-Different-Phenotype (%) [3]: 75% | Total Cell Count [3]: 119 and 129 | Population Apoptotic (%) [4]: 33% and 35% | Population Healthy Nuclei (%) [4]: 65% and 54% | Population Hoechst High Intensity Objects (%) [4]: 0% and 1% | Population Membrane Permeable-Phenotype (%) [4]: 0% and 6% | Population Mitochondria Different-Phenotype (%) [4]: 26% and 10% | Population Mitotic Cells (%) [4]: 66% and 64% | Population Normal (%) [4]: 99% and 98% | Population Pyknosed Nuclei (%) [4]: 10% and 14% | Population Tubulin-Different-Phenotype (%) [4]: 58% and 60% | Total Cell Count [4]: 111 and 121 | Population Apoptotic (%) [5]: 56% and 40% | Population Healthy Nuclei (%) [5]: 63% and 53% | Population Hoechst High Intensity Objects (%) [5]: 1% and 4% | Population Membrane Permeable-Phenotype (%) [5]: 4% and 1% | Population Mitotic Cells (%) [5]: 43% and 60% | Population Normal (%) [5]: 98% and 95% | Population Pyknosed Nuclei (%) [5]: 11% and 7% | Population Tubulin-Different-Phenotype (%) [5]: 35% and 72% | Total Cell Count [5]: 136 and 135 | Population Apoptotic (%) [6]: 78% and 54% | Population Healthy Nuclei (%) [6]: 56% and 54% | Population Hoechst High Intensity Objects (%) [6]: 1% | Population Membrane Permeable-Phenotype (%) [6]: 0% and 3% | Population Mitotic Cells (%) [6]: 21% and 45% | Population Normal (%) [6]: 98% | Population Pyknosed Nuclei (%) [6]: 11% and 7% | Population Tubulin-Different-Phenotype (%) [6]: 57% | Total Cell Count [6]: 120 and 141
